From paper PMC3372638 (Journal of Molecular Biology, 2012)

What was measured:
HsP5CDH [1] = target: T1, HsP5CDH (Homo sapiens, UniProt P30038); experiment: isothermal titration calorimetry; type: binding
T1 sequence (P30038 18-563): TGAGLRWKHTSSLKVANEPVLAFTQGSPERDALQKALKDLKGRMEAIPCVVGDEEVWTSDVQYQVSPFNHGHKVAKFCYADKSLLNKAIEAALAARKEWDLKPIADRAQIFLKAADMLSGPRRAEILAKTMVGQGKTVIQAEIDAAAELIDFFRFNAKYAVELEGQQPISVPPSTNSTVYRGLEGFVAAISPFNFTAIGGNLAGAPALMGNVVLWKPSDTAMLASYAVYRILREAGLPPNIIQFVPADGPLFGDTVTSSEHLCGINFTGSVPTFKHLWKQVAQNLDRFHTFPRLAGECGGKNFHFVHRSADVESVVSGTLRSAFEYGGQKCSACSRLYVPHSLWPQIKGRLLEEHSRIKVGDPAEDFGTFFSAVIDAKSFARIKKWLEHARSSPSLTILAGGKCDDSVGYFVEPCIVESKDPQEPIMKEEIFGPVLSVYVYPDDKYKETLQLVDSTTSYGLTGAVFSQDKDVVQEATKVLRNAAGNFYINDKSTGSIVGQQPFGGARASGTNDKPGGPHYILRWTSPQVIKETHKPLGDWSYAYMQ
In short: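 His-tagged human P5CDH was expressed in E. coli BL21(DE3)pLysS and purified by Ni2+-affinity then anion exchange. It was dialysed into 50 mM Tris, 50 mM NaCl, 0.5 mM THP, 0.5 mM EDTA, 5 % glycerol, pH 8.0, with NAD+ dissolved in the dialysate and pH-matched. Run at 25 °C: 20 μl NAD+ injections every 240 s, 250 rpm, 4 μl pre-injection discarded. Three titrations (30, 34, 47 μM protein) were fitted globally to a single-site model.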

HsP5CDH [2] = target: T2, HsP5CDH (Homo sapiens, UniProt P30038, S352A); experiment: isothermal titration calorimetry; type: binding
T2 sequence (P30038 18-563 S352A): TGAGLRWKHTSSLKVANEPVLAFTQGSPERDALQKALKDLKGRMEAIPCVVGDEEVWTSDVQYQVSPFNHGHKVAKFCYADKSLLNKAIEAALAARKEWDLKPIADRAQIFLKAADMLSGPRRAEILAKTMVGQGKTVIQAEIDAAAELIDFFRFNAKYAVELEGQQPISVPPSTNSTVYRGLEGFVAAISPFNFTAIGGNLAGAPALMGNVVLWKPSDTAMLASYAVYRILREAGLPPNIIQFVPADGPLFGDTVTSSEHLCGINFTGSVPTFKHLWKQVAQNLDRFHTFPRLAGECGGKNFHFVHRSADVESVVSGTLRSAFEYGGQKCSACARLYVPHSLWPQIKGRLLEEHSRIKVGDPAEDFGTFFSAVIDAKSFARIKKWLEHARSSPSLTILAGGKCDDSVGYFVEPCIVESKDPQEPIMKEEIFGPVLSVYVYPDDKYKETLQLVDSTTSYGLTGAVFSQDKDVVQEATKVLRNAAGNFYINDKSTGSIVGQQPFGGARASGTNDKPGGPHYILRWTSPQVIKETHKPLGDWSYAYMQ
In short: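 Site-directed S352A mutant of His-tagged human P5CDH was expressed in E. coli BL21(DE3)pLysS and purified by Ni2+-affinity and anion exchange. It was dialysed into 50 mM Tris, 50 mM NaCl, 0.5 mM THP, 0.5 mM EDTA, 5 % glycerol, pH 8.0, with NAD+ in the dialysate and pH-matched. Titrated at 25 °C: 20 μl injections at 240-s intervals, 250 rpm, 4 μl pre-injection discarded. Fitted to a single-site binding model.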

AUC = target: the molecule itself; experiment: AUC
crystal structure = target: the molecule itself; experiment: crystal structure

## NC(=O)c1ccc[n+]([C@@H]2O[C@H](COP(=O)(O)OP(=O)(O)OC[C@H]3O[C@@H](n4cnc5c(N)ncnc54)[C@H](O)[C@@H]3O)[C@@H](O)[C@H]2O)c1 [NAD^+]
HsP5CDH [1]
  Kd: 15 µM
HsP5CDH [2]
  Kd: 10 µM

B1: human Δ1-pyrroline-5-carboxylate dehydrogenase (enzyme, UniProt P30038-1 18-563, looked up)
chain: TGAGLRWKHTSSLKVANEPVLAFTQGSPERDALQKALKDLKGRMEAIPCVVGDEEVWTSDVQYQVSPFNHGHKVAKFCYADKSLLNKAIEAALAARKEWDLKPIADRAQIFLKAADMLSGPRRAEILAKTMVGQGKTVIQAEIDAAAELIDFFRFNAKYAVELEGQQPISVPPSTNSTVYRGLEGFVAAISPFNFTAIGGNLAGAPALMGNVVLWKPSDTAMLASYAVYRILREAGLPPNIIQFVPADGPLFGDTVTSSEHLCGINFTGSVPTFKHLWKQVAQNLDRFHTFPRLAGECGGKNFHFVHRSADVESVVSGTLRSAFEYGGQKCSACSRLYVPHSLWPQIKGRLLEEHSRIKVGDPAEDFGTFFSAVIDAKSFARIKKWLEHARSSPSLTILAGGKCDDSVGYFVEPCIVESKDPQEPIMKEEIFGPVLSVYVYPDDKYKETLQLVDSTTSYGLTGAVFSQDKDVVQEATKVLRNAAGNFYINDKSTGSIVGQQPFGGARASGTNDKPGGPHYILRWTSPQVIKETHKPLGDWSYAYMQ
AUC
  stoichiometry N: 2

B2: human Δ1-pyrroline-5-carboxylate dehydrogenase with Ser352 mutated to Ala (enzyme, UniProt P30038-1 18-563, looked up)
chain: TGAGLRWKHTSSLKVANEPVLAFTQGSPERDALQKALKDLKGRMEAIPCVVGDEEVWTSDVQYQVSPFNHGHKVAKFCYADKSLLNKAIEAALAARKEWDLKPIADRAQIFLKAADMLSGPRRAEILAKTMVGQGKTVIQAEIDAAAELIDFFRFNAKYAVELEGQQPISVPPSTNSTVYRGLEGFVAAISPFNFTAIGGNLAGAPALMGNVVLWKPSDTAMLASYAVYRILREAGLPPNIIQFVPADGPLFGDTVTSSEHLCGINFTGSVPTFKHLWKQVAQNLDRFHTFPRLAGECGGKNFHFVHRSADVESVVSGTLRSAFEYGGQKCSACARLYVPHSLWPQIKGRLLEEHSRIKVGDPAEDFGTFFSAVIDAKSFARIKKWLEHARSSPSLTILAGGKCDDSVGYFVEPCIVESKDPQEPIMKEEIFGPVLSVYVYPDDKYKETLQLVDSTTSYGLTGAVFSQDKDVVQEATKVLRNAAGNFYINDKSTGSIVGQQPFGGARASGTNDKPGGPHYILRWTSPQVIKETHKPLGDWSYAYMQ
Crystal structure
  binding result: binds

B3: human Δ1-pyrroline-5-carboxylate dehydrogenase with Ser352 mutated to Leu (enzyme, UniProt P30038-1 18-563, looked up)
chain: TGAGLRWKHTSSLKVANEPVLAFTQGSPERDALQKALKDLKGRMEAIPCVVGDEEVWTSDVQYQVSPFNHGHKVAKFCYADKSLLNKAIEAALAARKEWDLKPIADRAQIFLKAADMLSGPRRAEILAKTMVGQGKTVIQAEIDAAAELIDFFRFNAKYAVELEGQQPISVPPSTNSTVYRGLEGFVAAISPFNFTAIGGNLAGAPALMGNVVLWKPSDTAMLASYAVYRILREAGLPPNIIQFVPADGPLFGDTVTSSEHLCGINFTGSVPTFKHLWKQVAQNLDRFHTFPRLAGECGGKNFHFVHRSADVESVVSGTLRSAFEYGGQKCSACLRLYVPHSLWPQIKGRLLEEHSRIKVGDPAEDFGTFFSAVIDAKSFARIKKWLEHARSSPSLTILAGGKCDDSVGYFVEPCIVESKDPQEPIMKEEIFGPVLSVYVYPDDKYKETLQLVDSTTSYGLTGAVFSQDKDVVQEATKVLRNAAGNFYINDKSTGSIVGQQPFGGARASGTNDKPGGPHYILRWTSPQVIKETHKPLGDWSYAYMQ
Crystal structure
  binding result: binds
